3 molecules from ChEMBL document CHEMBL3865799, “Synthesis of a series of novel dihydroartemisinin monomers and dimers containing chalcone as a linker and their anticancer activity” (Eur J Med Chem, 2016) can be followed below.

pIC50: −log10 of the molar value.

Data set [1] can be described thus: Cytotoxicity against human HepG2 cells assessed as cell growth inhibition at 30 uM after 48 hrs by MTT assay. The conditions noted are these: HepG2, 48 h, read-out: GI. In kind it is functional. In outline: (§1)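 Adherent lines at 70–75% confluence, grown at 37 °C in 5% CO2 with 10% FCS. Exposed 48 h to compound in DMSO (vehicle <0.2% v/v). MTT dye added 3 h before termination; formazan dissolved in DMSO, OD 570 nm with 620 nm reference. Growth inhibition expressed as % of untreated; IC50 taken from the dose series.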

Data set [2] can be described thus: Lipophilicity, log P of the compound. Format: physicochemical. The conditions noted are these: octanol/water.
Data set [3] is described as follows: Cytotoxicity against human LS180 cells assessed as cell growth inhibition at 30 uM after 48 hrs by MTT assay. In kind it is functional. Particulars: LS180, 48 h, read-out: GI. Summed up: as §1
Data set [4] in a line: Cytotoxicity against human PC3 cells assessed as cell growth inhibition at 50 uM after 48 hrs by MTT assay. Format: functional. Particulars: PC-3, 48 h, read-out: GI. Summed up: as §1
Data set [5] in a line: Cytotoxicity against human LS180 cells assessed as cell growth inhibition at 50 uM after 48 hrs by MTT assay. In kind it is functional. The conditions noted are these: LS180, 48 h, read-out: GI. Summed up:
as §1
A general note: Tetrazolium dyes change colour on reduction, which living cells bring about.

A short description of data set [6]: Cytotoxicity against human HepG2 cells assessed as cell growth inhibition at 50 uM after 48 hrs by MTT assay. Format: functional. Particulars: HepG2, 48 h, read-out: GI. In outline:
as §1

Data set [7] is described as follows: Cytotoxicity against human MIAPaCa2 cells assessed as cell growth inhibition at 50 uM after 48 hrs by MTT assay. The conditions noted are these: MIA PaCa-2, 48 h, read-out: GI. In kind it is functional. Summed up:
as §1

Data set [8] can be described thus: Cytotoxicity against human HL60 cells assessed as cell growth inhibition at 30 uM after 48 hrs by MTT assay. Format: functional. Particulars: HL-60, 48 h, read-out: GI. Summed up: (§2)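 HL-60 suspension cells, 1.5 × 10^4 per well, grown at 37 °C in 5% CO2 with 10% FCS. Treated 48 h with compound in DMSO (vehicle <0.2% v/v). MTT added 3 h before the end. Formazan dissolved in DMSO and read at 570 nm (reference 620 nm). % growth inhibition computed against untreated cells; IC50 taken from the concentration series.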

A short description of data set [9]: Cytotoxicity against human PC3 cells assessed as cell growth inhibition at 30 uM after 48 hrs by MTT assay. Format: functional. The conditions noted are these: PC-3, 48 h, read-out: GI. In outline: as §1
The nature of data set [10]: Cytotoxicity against human MIAPaCa2 cells assessed as cell growth inhibition at 30 uM after 48 hrs by MTT assay. Format: functional. Particulars: MIA PaCa-2, 48 h, read-out: GI. In outline: as §1
A short description of data set [11]: Aqueous solubility of the compound at pH 7. Format: physicochemical.
Data set [12] can be described thus: Cytotoxicity against human HL60 cells assessed as cell growth inhibition at 50 uM after 48 hrs by MTT assay. Format: functional. The conditions noted are these: HL-60, 48 h, read-out: GI. Summed up:
as §2

The nature of data set [13]: Cytotoxicity against human HL60 cells assessed as cell growth inhibition at 1 uM after 48 hrs by MTT assay. In kind it is functional. Particulars: HL-60, 48 h, read-out: GI. Summed up: as §2
The nature of data set [14]: Cytotoxicity against human HepG2 cells assessed as cell growth inhibition at 1 uM after 48 hrs by MTT assay. Format: functional. The conditions noted are these: HepG2, 48 h, read-out: GI. Summed up:
as §1

The subject of data set [15] is Vero. The experiment in a line: Selectivity index, ratio of IC50 for African green monkey Vero cells to IC50 for human HL60 cells. In kind it is functional. In outline:
(§3)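 Suspension cells were seeded at 1.5 × 10^4 per well and adherent lines at 70–75% confluence, then exposed to a range of concentrations. MTT was added 3 h before the end, formazan dissolved in DMSO, and OD read at 570 nm (reference 620 nm). Growth inhibition was taken relative to untreated cells. IC50 came from the MTT data; SI = IC50 in Vero cells / IC50 in the tumour line.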

Data set [16] is described as follows: Cytotoxicity against human HL60 cells assessed as cell growth inhibition after 48 hrs by MTT assay. Format: functional, cell-based. The conditions noted are these: HL-60, 48 h. Summed up:
as §2

A short description of data set [17]: Cytotoxicity against human MIAPaCa2 cells assessed as cell growth inhibition at 10 uM after 48 hrs by MTT assay. In kind it is functional. The conditions noted are these: MIA PaCa-2, 48 h, read-out: GI. Summed up:
as §1

Data set [18] can be described thus: Cytotoxicity against human LS180 cells assessed as cell growth inhibition at 0.5 uM after 48 hrs by MTT assay. The conditions noted are these: LS180, 48 h, read-out: GI. In kind it is functional. Summed up: as §1
A short description of data set [19]: Cytotoxicity against human PC3 cells assessed as cell growth inhibition after 48 hrs by MTT assay. Format: functional, cell-based. Particulars: PC-3, 48 h. Summed up:
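Exposed 48 h to compound in DMSO (vehicle <0.2% v/v). MTT dye added 3 h before termination; formazan dissolved in DMSO, OD 570 nm with 620 nm reference. Growth inhibition expressed as % of untreated; IC50 taken from the dose series.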

A short description of data set [20]: Cytotoxicity against human HepG2 cells assessed as cell growth inhibition at 10 uM after 48 hrs by MTT assay. Format: functional. Particulars: HepG2, 48 h, read-out: GI. In outline: as §1
Data set [21] is described as follows: Cytotoxicity against human LS180 cells assessed as cell growth inhibition after 48 hrs by MTT assay. In kind it is functional, cell-based. Particulars: LS180, 48 h. Summed up:
as §1

A short description of data set [22]: Cytotoxicity against human MIAPaCa2 cells assessed as cell growth inhibition at 0.5 uM after 48 hrs by MTT assay. Format: functional. Particulars: MIA PaCa-2, 48 h, read-out: GI. Summed up: as §1
Data set [23] in a line: Cytotoxicity against human HepG2 cells assessed as cell growth inhibition after 48 hrs by MTT assay. Particulars: HepG2, 48 h. Format: functional, cell-based. Summed up:
as §1

Data set [24] concerns Vero. The experiment in a line: Selectivity index, ratio of IC50 for African green monkey Vero cells to IC50 for human PC3 cells. Format: functional. Summed up: as §3
Data set [25] in a line: Selectivity index, ratio of IC50 for African green monkey Vero cells to IC50 for human LS180 cells. In kind it is functional. Summed up: as §3
A further data set deals with HepG2. The experiment in a line: Selectivity index, ratio of IC50 for African green monkey Vero cells to IC50 for human HepG2 cells. In kind it is functional. Summed up: as §3
Data set [26] can be described thus: Cytotoxicity against human HL60 cells assessed as cell growth inhibition at 0.5 uM after 48 hrs by MTT assay. In kind it is functional. Particulars: HL-60, 48 h, read-out: GI. In outline:
as §2

A short description of data set [27]: Cytotoxicity against human LS180 cells assessed as cell growth inhibition at 1 uM after 48 hrs by MTT assay. Format: functional. Particulars: LS180, 48 h, read-out: GI. Summed up: as §1
A short description of data set [28]: Cytotoxicity against human LS180 cells assessed as cell growth inhibition at 10 uM after 48 hrs by MTT assay. The conditions noted are these: LS180, 48 h, read-out: GI. Format: functional. In outline: as §1
The nature of data set [29]: Cytotoxicity against human HL60 cells assessed as cell growth inhibition at 10 uM after 48 hrs by MTT assay. Format: functional. Particulars: HL-60, 48 h, read-out: GI. In outline:
as §2

The nature of data set [30]: Cytotoxicity against human MIAPaCa2 cells assessed as cell growth inhibition at 1 uM after 48 hrs by MTT assay. Format: functional. Particulars: MIA PaCa-2, 48 h, read-out: GI. In outline:
as §1

Data set [31] in a line: Cytotoxicity against human HepG2 cells assessed as cell growth inhibition at 0.5 uM after 48 hrs by MTT assay. In kind it is functional. The conditions noted are these: HepG2, 48 h, read-out: GI. Summed up:
as §1

Data set [32] is described as follows: Cytotoxicity against human PC3 cells assessed as cell growth inhibition at 1 uM after 48 hrs by MTT assay. Format: functional. Particulars: PC-3, 48 h, read-out: GI. Summed up:
as §1

The nature of data set [33]: Cytotoxicity against human PC3 cells assessed as cell growth inhibition at 0.5 uM after 48 hrs by MTT assay. In kind it is functional. Particulars: PC-3, 48 h, read-out: GI. In outline: as §1
For data set [34], the system named is Vero. The experiment in a line: Selectivity index, ratio of IC50 for African green monkey Vero cells to IC50 for human MIAPaCa2 cells. Format: functional. In outline: as §3
The nature of data set [35]: Cytotoxicity against human MIAPaCa2 cells assessed as cell growth inhibition after 48 hrs by MTT assay. In kind it is functional, cell-based. Particulars: MIA PaCa-2, 48 h. In outline:
as §1

Data set [36] can be described thus: Cytotoxicity against human PC3 cells assessed as cell growth inhibition at 10 uM after 48 hrs by MTT assay. Format: functional. Particulars: PC-3, 48 h, read-out: GI. In outline: as §1

In general, logP refers to the decadic logarithm of the partition coefficient of the neutral form, usually between octanol and water. By solubility is commonly meant the dissolved amount per volume that the medium holds. In the case of `CCOc1cc(/C=C/C(=O)c2ccc(OCCO[C@H]3O[C@@H]4O[C@@]5(C)CC[C@H]6[C@H](C)CC[C@@H]([C@H]3C)[C@@]46OO5)cc2)ccc1O`, the inhibition of growth at 30 µM stood at 25.5% in data set [1]; 27.4% in data set [3]; 80.8% in data set [8]; 55.1% in [9]; 49.4% in [10]. In addition, the logP in data set [2] fell in the range of 5.34 to 7.45. Further, the inhibition of growth at 50 µM in [4] worked out at 58.9%; in data set [5] it was 36.3%; in [6], 28.2%; in data set [7] it was 49.8%; in data set [12], 84.1%. The molecule also came in with a solubility in data set [11] of under 10 µg/mL.
As to `C[C@H]1[C@@H](OCCOc2ccc(/C=C/C(=O)c3ccc(OCCO[C@H]4O[C@@H]5O[C@@]6(C)CC[C@H]7[C@H](C)CC[C@@H]([C@H]4C)[C@@]57OO6)cc3)cc2)O[C@@H]2O[C@@]3(C)CC[C@H]4[C@H](C)CC[C@@H]1[C@@]24OO3`, the inhibition of growth at 30 µM in [1] stood at 40.9%; in data set [3], 45.8%; in [8], 85.6%; in [9], 44.2%; in data set [10], 45.1%. In addition, in [2], the logP is 5.34 to 7.45. In addition, the inhibition of growth at 50 µM in data set [4] was determined as 47.6%; in data set [5], 49.5%; in data set [6], 47.8%; in data set [7], 49.1%; in [12], 87.9%. For the same molecule, the solubility in data set [11] was under 10 µg/mL.
The term pIC50 denotes −log10 of the IC50, conventionally taken in molar units. As for `COc1cc(/C=C/C(=O)c2ccc(OCCO[C@H]3O[C@@H]4O[C@@]5(C)CC[C@H]6[C@H](C)CC[C@@H]([C@H]3C)[C@@]46OO5)cc2)cc(OC)c1OCCO[C@H]1O[C@@H]2O[C@@]3(C)CC[C@H]4[C@H](C)CC[C@@H]([C@H]1C)[C@@]24OO3`, the inhibition of growth at 30 µM in [1] is 32.9%; in data set [3], 58.1%; in data set [8] it was 85.4%; in [9] it was 57.6%; in data set [10] it was 37.4 to 40.1%. Further, the inhibition of growth at 1 µM in data set [13] is 83.9%; in data set [14] it was 41.5%; in data set [27] it was 27.6%; in data set [30], 38.1%; in data set [32], 45.9%. In addition, the “Ratio IC50” value with Vero [15] worked out at 88; in the data set with Vero [24], 210; in data set [25], 162; in the data set with HepG2 it was 210; in the data set with Vero [34], 100. Moreover, the pIC50 in data set [16] was 6.52; in [19], 5.00; in data set [21] it was 4.80; in [23], 5.40; in data set [35], under 4.30. In data set [2], the logP is 5.34 to 7.45. The inhibition of growth at 10 µM was found to be 38.7% in data set [17]; 59.1% in [20]; 44.6% in data set [28]; 84.6% in [29]; 50.2% in data set [36]. In addition, the inhibition of growth at 0.5 µM in data set [18] was 15.3%; in data set [22] it was 37.3%; in data set [26], 77.2%; in [31], 38.8%; in data set [33] it was 34.5%. In addition, the inhibition of growth at 50 µM in [4] is 57.9%; in data set [5] it was 70.1%; in [6], 33.8 to 58.1%; in data set [7], 48.1%; in [12] it was 86.1%. This molecule returned a solubility in data set [11] of under 10 µg/mL.
